One block for each molecule: values may come before it.
What was measured:
Nitric oxide synthase 1 = Nitric oxide synthase 1 (Rattus norvegicus, UniProt P29476); experiment: Inhibition of rat recombinant nNOS expressed in baculovirus-infected Sf9 cells assessed as conversion of oxyhemoglobin to methemoglobin by UV spectrophotometer analysis
Nitric oxide synthase 3 = target: T1, Nitric oxide synthase 3 (Mus musculus, UniProt P70313); experiment: Inhibition of C57BL/6 mouse eNOS assessed as conversion of oxyhemoglobin to methemoglobin by UV spectrophotometer analysis
T1 sequence (P70313 whole entry): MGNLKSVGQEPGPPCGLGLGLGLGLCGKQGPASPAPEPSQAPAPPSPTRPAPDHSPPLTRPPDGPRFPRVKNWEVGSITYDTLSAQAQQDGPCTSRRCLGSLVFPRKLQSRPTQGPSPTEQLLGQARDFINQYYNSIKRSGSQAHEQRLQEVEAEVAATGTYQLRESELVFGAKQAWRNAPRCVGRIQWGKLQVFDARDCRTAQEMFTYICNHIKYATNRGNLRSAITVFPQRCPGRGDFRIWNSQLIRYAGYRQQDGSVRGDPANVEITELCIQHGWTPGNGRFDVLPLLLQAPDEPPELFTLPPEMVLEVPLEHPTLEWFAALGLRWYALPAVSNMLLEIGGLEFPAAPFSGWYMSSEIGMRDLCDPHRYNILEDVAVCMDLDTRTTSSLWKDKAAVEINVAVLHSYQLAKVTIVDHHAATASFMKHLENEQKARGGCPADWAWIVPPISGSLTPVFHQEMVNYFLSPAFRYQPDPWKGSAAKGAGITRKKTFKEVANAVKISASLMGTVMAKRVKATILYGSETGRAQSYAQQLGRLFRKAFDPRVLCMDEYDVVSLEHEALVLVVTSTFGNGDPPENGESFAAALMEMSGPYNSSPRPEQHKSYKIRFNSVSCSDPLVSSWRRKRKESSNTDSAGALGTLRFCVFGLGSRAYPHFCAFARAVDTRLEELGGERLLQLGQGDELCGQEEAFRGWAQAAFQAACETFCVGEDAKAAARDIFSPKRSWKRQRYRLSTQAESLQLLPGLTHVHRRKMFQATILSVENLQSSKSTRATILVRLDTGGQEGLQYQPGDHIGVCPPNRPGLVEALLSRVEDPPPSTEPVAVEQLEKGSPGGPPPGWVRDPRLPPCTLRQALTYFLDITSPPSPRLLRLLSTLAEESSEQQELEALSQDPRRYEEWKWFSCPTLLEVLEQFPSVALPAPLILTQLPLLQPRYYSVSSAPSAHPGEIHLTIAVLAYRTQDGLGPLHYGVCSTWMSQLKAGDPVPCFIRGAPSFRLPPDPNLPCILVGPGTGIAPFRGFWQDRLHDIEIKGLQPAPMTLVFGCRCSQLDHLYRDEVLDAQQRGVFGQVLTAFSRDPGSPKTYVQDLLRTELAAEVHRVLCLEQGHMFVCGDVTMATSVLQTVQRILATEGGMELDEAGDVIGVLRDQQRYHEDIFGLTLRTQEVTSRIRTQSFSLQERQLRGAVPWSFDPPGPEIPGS
Outline: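 eNOS from H5V mouse endothelial cells (passage 5, DMEM with 10% FCS, 37 °C, 5% CO2). Cells were sonicated in Tris-HCl pH 7.4 with EDTA, DTT and protease inhibitors, and the 20,000 g supernatant was used. Activity was followed as oxyhemoglobin→methemoglobin conversion in Hepes pH 7.4 with L-arginine, NADPH, FAD, BH4, Ca2+ and calmodulin. Compounds tested at 500, 100 and 50. Results reported as Ki or percent inhibition.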

[1] = tested on: Radical scavenging activity; experiment: Antioxidant activity assessed as DPPH free radical scavenging activity after 10 mins; format: functional
Outline: (§1)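 Compounds in ethanol with DPPH radical, tested at 50, 100 and 500, held 10 min at room temperature. Absorbance read at 517 nm and reported as percent decrease against control. IC50 was calculated for selected compounds. Trolox served as reference. Standard deviation was ≤10% (n ≥ 3).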

[2] = tested on: Radical scavenging activity; experiment: Antioxidant activity assessed as DPPH free radical scavenging activity at 50 uM after 10 mins relative to control; format: functional; outline: as §1
[3] = Antioxidant activity assessed as NADH oxidation-induced superoxide radical scavenging activity at 25 uM after 20 mins relative to control; format: functional
Outline: (§2)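 Superoxide generated without a Fenton-type reaction from NADH, EDTA/MnCl2 and β-mercaptoethanol in triethanolamine-diethanolamine buffer, pH 7.4 (1 mL). Compounds tested at 25, 50 and 100. […] IC50 was calculated. SOD (40 mU/ml) served as reference. SD ≤10% (n ≥ 3).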

Plasma [4] = experiment: Antioxidant activity in human plasma assessed as inhibition of Fe2+-induced lipid hydroperoxidation at 100 uM after 2 hrs by FOX assay relative to control; format: functional, cell-free
Outline: (§3)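 Plasma from a healthy donor: heparinized venous blood taken after an overnight fast, spun at 800 g for 20 min. Plasma was diluted 1:1 with oxygenated PBS and incubated 2 h at 37 °C with or without compound (10, 50, 100). Lipid hydroperoxides were measured by FOX assay (Fe2+→Fe3+ with xylenol orange, 560 nm), calibrated against H2O2. Results given as percent inhibition against untreated plasma.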

[5] = Antioxidant activity assessed as NADH oxidation-induced superoxide radical scavenging activity after 20 mins; format: functional; outline: as §2
[6] = tested on: Radical scavenging activity; experiment: Antioxidant activity assessed as DPPH free radical scavenging activity at 100 uM after 10 mins relative to control; format: functional; outline: as §1
Plasma [7] = experiment: Antioxidant activity in human plasma assessed as inhibition of Fe2+-induced lipid hydroperoxidation at 25 uM after 2 hrs by FOX assay relative to control; format: functional, cell-free
Plasma [8] = experiment: Antioxidant activity in human plasma assessed as inhibition of Fe2+-induced lipid hydroperoxidation at 50 uM after 2 hrs by FOX assay relative to control; format: functional, cell-free; outline: as §3
[9] = Antioxidant activity assessed as NADH oxidation-induced superoxide radical scavenging activity at 100 uM after 20 mins relative to control; format: functional; outline: as §2
Plasma [10] = experiment: Antioxidant activity in human plasma assessed as inhibition of Fe2+-induced lipid hydroperoxidation after 2 hrs by FOX assay; format: functional, cell-free
[11] = tested on: Radical scavenging activity; experiment: Antioxidant activity assessed as DPPH free radical scavenging activity at 500 uM after 10 mins relative to control; format: functional; outline: as §1
[12] = Antioxidant activity assessed as NADH oxidation-induced superoxide radical scavenging activity at 50 uM after 20 mins relative to control; format: functional; outline: as §2
CYP450 = experiment: Inhibition of rat spleen microsomal CYP450 assessed as reduction of NADPH dependent cytochrome c at 500 uM; format: ADME; settings: spleen microsomes, probe cytochrome c
Outline: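 Rat spleen microsomal P450 activity measured as NADPH-dependent cytochrome c reduction. Incubation 15 min at 25 °C with or without compound, range 5–500.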

Sequence of Nitric oxide synthase 1 (P29476 whole entry): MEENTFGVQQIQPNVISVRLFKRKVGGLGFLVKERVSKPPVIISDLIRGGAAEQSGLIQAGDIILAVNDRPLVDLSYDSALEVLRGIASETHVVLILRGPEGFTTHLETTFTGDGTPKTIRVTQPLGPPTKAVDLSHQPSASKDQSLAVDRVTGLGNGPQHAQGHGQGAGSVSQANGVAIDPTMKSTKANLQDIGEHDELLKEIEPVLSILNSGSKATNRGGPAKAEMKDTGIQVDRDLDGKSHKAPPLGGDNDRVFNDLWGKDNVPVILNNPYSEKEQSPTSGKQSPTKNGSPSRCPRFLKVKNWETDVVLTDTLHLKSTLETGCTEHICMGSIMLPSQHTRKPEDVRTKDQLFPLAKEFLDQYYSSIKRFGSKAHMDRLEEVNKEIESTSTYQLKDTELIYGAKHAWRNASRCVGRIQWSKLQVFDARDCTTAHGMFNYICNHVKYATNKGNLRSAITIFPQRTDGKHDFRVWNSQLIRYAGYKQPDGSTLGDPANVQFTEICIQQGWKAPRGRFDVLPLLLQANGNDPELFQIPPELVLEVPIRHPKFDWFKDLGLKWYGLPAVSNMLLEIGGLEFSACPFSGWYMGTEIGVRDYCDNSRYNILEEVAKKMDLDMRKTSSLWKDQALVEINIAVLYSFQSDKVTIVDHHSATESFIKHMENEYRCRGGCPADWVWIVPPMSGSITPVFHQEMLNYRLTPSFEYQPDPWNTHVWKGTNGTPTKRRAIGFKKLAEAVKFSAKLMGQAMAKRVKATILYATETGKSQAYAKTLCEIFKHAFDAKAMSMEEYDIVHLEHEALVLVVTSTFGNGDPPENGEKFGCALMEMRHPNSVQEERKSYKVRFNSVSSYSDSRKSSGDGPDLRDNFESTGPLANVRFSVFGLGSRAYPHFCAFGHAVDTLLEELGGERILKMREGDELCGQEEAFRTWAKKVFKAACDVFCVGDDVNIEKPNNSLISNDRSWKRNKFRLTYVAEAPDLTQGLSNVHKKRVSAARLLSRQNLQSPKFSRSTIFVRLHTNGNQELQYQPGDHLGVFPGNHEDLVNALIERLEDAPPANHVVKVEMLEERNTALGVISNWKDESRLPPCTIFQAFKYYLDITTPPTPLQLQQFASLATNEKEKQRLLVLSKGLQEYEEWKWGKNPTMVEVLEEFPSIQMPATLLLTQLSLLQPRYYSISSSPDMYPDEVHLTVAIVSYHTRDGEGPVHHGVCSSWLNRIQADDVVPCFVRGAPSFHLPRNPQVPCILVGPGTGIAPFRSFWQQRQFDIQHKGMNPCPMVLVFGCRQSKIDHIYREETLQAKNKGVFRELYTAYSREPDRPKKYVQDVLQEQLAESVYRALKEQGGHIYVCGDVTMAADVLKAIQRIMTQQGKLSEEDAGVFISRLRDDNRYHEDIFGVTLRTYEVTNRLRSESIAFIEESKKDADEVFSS

Ki (Nitric oxide synthase 1): 47.5 µM | Ki (Nitric oxide synthase 3): 40 µM
SMILES: O=C(Cn1cncn1)c1ccc([N+](=O)[O-])cc1

Ki (Nitric oxide synthase 1): 36.3 µM | Ki (Nitric oxide synthase 3): 25 µM
SMILES: O=C(Cn1cnc(-c2ccccc2)c1-c1ccccc1)c1ccc([N+](=O)[O-])cc1

Ki (Nitric oxide synthase 1): 46.6 µM | Ki (Nitric oxide synthase 3): 2.75 µM
SMILES: O=C(Cn1cnc2ccccc21)c1ccc([N+](=O)[O-])cc1

IC50 [1]: > 500 µM | Ki (Nitric oxide synthase 1): 12.5 µM | IC50 [5]: 85 µM | IC50 (Plasma [10]): 17 µM | Ki (Nitric oxide synthase 3): 32.5 µM
SMILES: O=C(Cn1nnc2ccccc21)c1ccc([N+](=O)[O-])cc1
Activity [1]: Dose-dependent effect | Activity [2]: 14% | Activity [3]: 26% | inhibition (Plasma [4]): 57% | Activity [5]: Dose-dependent effect | Activity [6]: 21% | inhibition (Plasma [7]): 37% | inhibition (Plasma [8]): 48% | Activity [9]: 51% | Activity [11]: 31% | Activity [12]: 35%

Ki (Nitric oxide synthase 1): 230 µM
SMILES: O=C(Cn1cccc1)c1ccc([N+](=O)[O-])cc1

Ki (Nitric oxide synthase 1): 40 µM | Ki (Nitric oxide synthase 3): 37.5 µM
SMILES: O=C(Cn1ccnc1-c1ccccc1)c1ccc([N+](=O)[O-])cc1

Ki (Nitric oxide synthase 1): 35.8 µM | Ki (Nitric oxide synthase 3): 45 µM
SMILES: O=C(Cn1cnc2ncccc21)c1ccc([N+](=O)[O-])cc1

Ki (Nitric oxide synthase 1): 40 µM | Ki (Nitric oxide synthase 3): 60 µM
SMILES: O=C(Cn1cccn1)c1ccc([N+](=O)[O-])cc1

Ki (Nitric oxide synthase 1): 32.5 µM | Ki (Nitric oxide synthase 3): 60 µM
SMILES: O=C(Cn1cc2ccccc2n1)c1ccc([N+](=O)[O-])cc1

Ki (Nitric oxide synthase 1): 31.7 µM | Ki (Nitric oxide synthase 3): 70.2 µM
SMILES: O=C(Cn1cnc2cccnc21)c1ccc([N+](=O)[O-])cc1

Ki (Nitric oxide synthase 1): 45 µM | Ki (Nitric oxide synthase 3): 70 µM
SMILES: O=C(Cn1cnc(-c2ccccc2)c1)c1ccc([N+](=O)[O-])cc1

Ki (Nitric oxide synthase 1): 65 µM | Ki (Nitric oxide synthase 3): 90 µM
SMILES: Cc1cc(C)n(CC(=O)c2ccc([N+](=O)[O-])cc2)n1

Ki (Nitric oxide synthase 1): 63 µM | Ki (Nitric oxide synthase 3): 30 µM
SMILES: Cc1ccnn1CC(=O)c1ccc([N+](=O)[O-])cc1

IC50 [1]: > 500 µM | Ki (Nitric oxide synthase 1): 85 µM | IC50 [5]: 66 µM | IC50 (Plasma [10]): 10 µM | inhibition at 500 µM (CYP450): 13% | Ki (Nitric oxide synthase 3): > 2000 µM
SMILES: Cc1cn(CC(=O)c2ccc([N+](=O)[O-])cc2)cn1
Activity [1]: Dose-dependent effect | Activity [2]: 12% | Activity [3]: 20% | inhibition (Plasma [4]): 69% | Activity [5]: Dose-dependent effect | Activity [6]: 17% | inhibition (Plasma [7]): 53% | inhibition (Plasma [8]): 65% | Activity [9]: 56% | Activity [11]: 41% | Activity [12]: 23%

Ki (Nitric oxide synthase 1): 22.5 µM | Ki (Nitric oxide synthase 3): 30 µM
SMILES: O=C(Cn1nc2ccccc2n1)c1ccc([N+](=O)[O-])cc1

IC50 [1]: 415 µM | Ki (Nitric oxide synthase 1): 105 µM | IC50 [5]: 165 µM | IC50 (Plasma [10]): 18 µM | Ki (Nitric oxide synthase 3): > 5000 µM
SMILES: O=C(Cn1ccnc1)c1ccc([N+](=O)[O-])cc1

Ki (Nitric oxide synthase 1): 90 µM | Ki (Nitric oxide synthase 3): 45 µM
SMILES: Cc1cncn1CC(=O)c1ccc([N+](=O)[O-])cc1

Ki (Nitric oxide synthase 1): 66.2 µM | Ki (Nitric oxide synthase 3): 75 µM
SMILES: O=C(Cn1cc2cccc([N+](=O)[O-])c2n1)c1ccc([N+](=O)[O-])cc1

More lines, now with the values behind:

SMILES: O=C(Cn1cnc2ccccc21)c1ccccc1
Ki (Nitric oxide synthase 1): 480 µM

SMILES: O=C(Cn1cnc([N+](=O)[O-])c1)c1ccc([N+](=O)[O-])cc1
Ki (Nitric oxide synthase 1): 120 µM | Ki (Nitric oxide synthase 3): 120 µM

SMILES: CC(C)c1nccn1CC(=O)c1ccc(Br)cc1
Ki (Nitric oxide synthase 1): 450 µM

SMILES: Cc1cc2ncn(CC(=O)c3ccc([N+](=O)[O-])cc3)c2cc1C
Activity [1]: Dose-dependent effect | IC50 [1]: > 500 µM | Activity [2]: 11% | Ki (Nitric oxide synthase 1): 13.8 µM | Activity [3]: 0% | Activity [5]: Dose-dependent effect | IC50 [5]: > 100 µM | Activity [6]: 19% | Activity [9]: 45% | Activity [11]: 45% | Activity [12]: 37% | Ki (Nitric oxide synthase 3): 37.5 µM

SMILES: CCCc1nccn1CC(=O)c1ccc([N+](=O)[O-])cc1
Activity [1]: Dose-dependent effect | IC50 [1]: 262 µM | Activity [2]: 25% | Ki (Nitric oxide synthase 1): 40 µM | Activity [3]: 22% | inhibition (Plasma [4]): 44% | Activity [5]: Dose-dependent effect | IC50 [5]: 38 µM | Activity [6]: 35% | inhibition (Plasma [7]): 30% | inhibition (Plasma [8]): 31% | Activity [9]: 62% | IC50 (Plasma [10]): > 100 µM | Activity [11]: 56% | Activity [12]: 34% | Ki (Nitric oxide synthase 3): 45 µM

SMILES: Cc1nccn1CC(=O)c1ccc(Br)cc1
Ki (Nitric oxide synthase 1): 620 µM

SMILES: Cc1nccn1CC(=O)c1ccccc1
Ki (Nitric oxide synthase 1): > 500 µM

SMILES: O=C(Cn1ccnc1)c1ccc(S(=O)(=O)C(F)(F)F)cc1
Ki (Nitric oxide synthase 1): 450 µM

SMILES: Cc1nccn1CC(=O)c1ccc([N+](=O)[O-])cc1
IC50 [1]: 165 µM | Ki (Nitric oxide synthase 1): 74 µM | IC50 [5]: 70 µM | IC50 (Plasma [10]): 1.75 µM | Ki (Nitric oxide synthase 3): > 2000 µM

SMILES: CCc1nc(C)cn1CC(=O)c1ccc([N+](=O)[O-])cc1
Ki (Nitric oxide synthase 1): 75 µM | Ki (Nitric oxide synthase 3): 75 µM

SMILES: CC(C)c1nccn1CC(=O)c1ccc([N+](=O)[O-])cc1
IC50 [1]: 230 µM | Ki (Nitric oxide synthase 1): 22.5 µM | IC50 [5]: 185 µM | IC50 (Plasma [10]): > 100 µM | Ki (Nitric oxide synthase 3): 500 µM

SMILES: CC(C)c1nccn1CC(=O)c1ccccc1
Ki (Nitric oxide synthase 1): 750 µM
